These results are taken from paper PMC2233905 (The Journal of General Physiology, 2004).

One may read the inhibition as the percentage by which the read-out fell short of the control.

Data set [1] concerns K^+ current of rat sympathetic neurons. Conditions: cited from earlier work.
The target of data set [2] is T1, hEag1 channels (Homo sapiens, UniProt O95259).
T1 sequence (O95259 1-989): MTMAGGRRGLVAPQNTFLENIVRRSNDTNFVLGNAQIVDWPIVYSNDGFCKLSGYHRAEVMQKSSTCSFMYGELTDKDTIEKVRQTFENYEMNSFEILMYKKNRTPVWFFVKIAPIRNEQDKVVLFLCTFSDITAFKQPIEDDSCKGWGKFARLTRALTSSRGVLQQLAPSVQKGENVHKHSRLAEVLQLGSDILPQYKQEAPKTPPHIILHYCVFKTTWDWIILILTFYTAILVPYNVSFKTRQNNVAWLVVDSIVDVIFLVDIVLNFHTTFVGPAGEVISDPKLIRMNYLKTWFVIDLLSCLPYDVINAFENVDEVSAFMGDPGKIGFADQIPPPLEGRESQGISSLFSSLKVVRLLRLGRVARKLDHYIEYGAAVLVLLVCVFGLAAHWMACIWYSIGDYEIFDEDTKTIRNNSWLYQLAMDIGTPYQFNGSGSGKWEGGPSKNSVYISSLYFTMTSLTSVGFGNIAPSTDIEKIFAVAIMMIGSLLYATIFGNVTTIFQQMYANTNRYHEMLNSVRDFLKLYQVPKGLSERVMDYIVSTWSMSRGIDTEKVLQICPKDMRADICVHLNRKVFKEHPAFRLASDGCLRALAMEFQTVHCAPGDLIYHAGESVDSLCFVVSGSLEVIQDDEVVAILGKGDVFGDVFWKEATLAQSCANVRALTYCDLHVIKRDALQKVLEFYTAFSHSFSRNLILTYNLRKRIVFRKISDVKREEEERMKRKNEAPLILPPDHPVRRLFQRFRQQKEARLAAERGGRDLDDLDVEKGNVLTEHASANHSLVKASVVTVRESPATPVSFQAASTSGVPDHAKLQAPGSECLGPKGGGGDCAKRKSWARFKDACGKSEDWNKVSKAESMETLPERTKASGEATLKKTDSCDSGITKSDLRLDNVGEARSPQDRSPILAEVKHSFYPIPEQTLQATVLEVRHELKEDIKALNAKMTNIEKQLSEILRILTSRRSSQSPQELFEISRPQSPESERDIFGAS
Kind of data set: Whole-cell patch-clamp of hEag1 currents in stably transfected HEK-293 cells. The data set is classed as cell-based. A general note: The patch-clamp technique gives a direct electrical read-out from membranes.

Data set [3] has as its target T1, hEag1 channels. Kind of data set: Inside-out patch recordings of hEag1 currents. In kind it is cell-based. The method in brief:
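Inside-out patches from hEag1-expressing cells at room temperature. Pipette: 145 NaCl, 5 KCl, 3 CaCl2, 1 MgCl2, 10 HEPES/NaOH pH 7.4. Successive 6-s pulses at 80 mV with drug applied for 2.5 s. Current ratios to preapplication traces were fitted with a single exponential to give the block time constant.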

For data set [4], the target named is T1, hEag1 channels. In words: Outside-out patch recordings of hEag1 currents. In kind it is cell-based. The method in brief:
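Outside-out patches from hEag1-expressing cells at room temperature. Successive 6-s recordings at 80 mV; drug applied to the extracellular face for 2.5 s, then removed. Currents were divided point-wise by control traces, and the time course was fitted with a single exponential to give the block or equilibration time constant and the steady-state fraction blocked.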

For data set [5], the target named is T1, hEag1 channels. In words: Cell-attached patch recordings of hEag1 currents, drug in bath. The data set is classed as cell-based. Conditions: 140 mM external K+, 60 mV. A digest of the protocol:
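hEag1-expressing cells grown 24–72 h on poly-L-lysine-coated coverslips; cell-attached patches at room temperature. Bath held 140 mM K+; pipette held control external solution (160 NaCl, 2.5 KCl, 2 CaCl2, 1 MgCl2, 10 HEPES, pH 7.4) without glucose. 1-s steps to 60 mV from −70 mV were recorded before, during and after washout of bath-applied drug.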

Data set [6] in a line: Ionization: pKa and calculated protonated fractions. The data set is classed as physicochemical. The method in brief: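 Fractions of unprotonated, monoprotonated and diprotonated test compound were calculated from its two pKa values at pH 6.4, 7.4 and 8.4. The diprotonated percentage was 100 × [H+]2 divided by the summed-species denominator. Protonated fractions in the pH 7.4 recording solution were predicted the same way.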

Data set [7] concerns melanoma cells. Conditions: ref Gavrilova-Ruch et al., 2002; cited from earlier work.
The mark [8] stands for this setting: 10 μM imipramine or 1 μM astemizole.
Setting [9] is: 200 μM internal TEA, 80 mV, 10 μM imipramine or 1 μM astemizole.
[10] abbreviates: control, 80 mV, 10 μM imipramine or 1 μM astemizole.

Take `CN(C)CCC=C1c2ccccc2CCc2ccccc21` [amitriptyline]: in data set [1] (50 μM, ref Wooltorton and Mathie, 1995), the current blocked is on record as about 90%.

As to `CN(C)CCCN1c2ccccc2CCc2ccccc21` [imipramine], in data set [2], the “voltage dependence of block” value was “strongly voltage dependent”. Also, in data set [2] (setting [8]), the “k of exponential fit to τclose(V) (tail current deactivation)” value is given as −0.039 and the “τ(0) of exponential fit to τclose(V) (tail current deactivation)” value came to 65.13 ms. Besides, in data set [2] (100 μM in intracellular pH 6.4 solution (unpublished data)), the “effect on whole-cell current when added to the intracellular solution” value was “no evident reduction”. In data set [2] (200 μM internal TEA), the “reduction of potency in the presence of internal TEA” value was about 50%. For the same molecule, in data set [2] (setting [9]), the current blocked came out at 39 ± 3% and the τblock was found to be 86 ± 5 ms. Further, in data set [2] (7 mM external TEA), the “effect of external TEA on the block” value is “did not affect”. In data set [2] (setting [10]), this molecule registered a current blocked of 77 ± 2% and a τblock of 35 ± 4 ms. Besides, the “slope of logIC50 versus difference between pHext and pHint” value in data set [2] (linear fit) is recorded as −0.86. Besides, the “slope of linear fit of τblock^−1 versus concentration” value in data set [2] (nonsaturating concentrations, 80 mV) is 2.5 s^−1μM^−1. In data set [2] (pHext 7.4, pHint 6.4), the “slope of linear fit of τblock^−1 versus concentration” value stood at 12.6 s^−1μM^−1 and the “time constant of block washout” value came to 46 ± 8 s. In data set [2] (pHext 7.4, pHint 7.4), the “slope of linear fit of τblock^−1 versus concentration” value is reported as 3.4 s^−1μM^−1 and the “time constant of block washout” value was 19 ± 6 s. Further, in data set [2] (pHext 7.4, pHint 8.4), the “slope of linear fit of τblock^−1 versus concentration” value is listed as 0.9 s^−1μM^−1 and the “time constant of block washout” value amounted to 6 ± 1 s. In data set [2] (whole-cell, 80 mV), the “Hill coefficient of fit to τblock versus concentration” value came to 1.27; the “time constant of current decay (τblock) at the IC50 concentration” value is listed as about 50 ms; the “τblock, maximum of Hill fit” value was 86.7 ms; the “τblock, minimum of Hill fit” value was found to be 11.6 ms. Further, the “fraction of the membrane electric field sensed at the binding site” value in data set [2] (z = 1, fit of IC50 versus test potential) was found to be 39%. For the same molecule, the “effect on current, direct application to inside-out patches” value in data set [3] (25 μM, bath pH 6.0, 80 mV) is on record as “complete current suppression”. Moreover, the “time constant of block in inside-out patches” value in data set [3] (bath pH 6.0, pipette pH 7.4, 80 mV) worked out at 155 ms. In addition, the “reversal of block on 2-s washout during the depolarization” value in data set [3] (inside-out patches) is “fully reversed”. For the same molecule, the “time constant of block (equilibration of neutral drug) in outside-out patches” value in data set [4] (bath pH 6.0, pipette pH 7.4) worked out at 182 ms. Besides, the inhibition at 25 µM in data set [4] (read-out: current inhibition in outside-out patches) was about 30%. In addition, in data set [5], the “block of channels in cell-attached patches by bath application” value was “blocked”. The protonated fraction in data set [6] (pH 6.0) is recorded as 99.97%. Further, the predicted protonated fraction in data set [6] (pH 7.4 recording solution) is recorded as 99%. Further, the “effect on proliferation rate” value in data set [7] is reported as “significant reduction”.

`C[N+](C)(C)CCC=C1c2ccccc2CCc2ccccc21` [N-methyl-amitriptyline]: the “effect on whole-cell K+ current when included in the patch pipette” value in data set [1] (50 μM in pipette, ref Wooltorton and Mathie (1995)) is “does not inhibit”.

In the case of `C[N+](C)(C)CCCN1c2ccccc2CCc2ccccc21.[I-]` [N-methyl-imipramine, N-methyl-imipramine iodide], the “effect on current, applied to the extracellular side in outside-out patches” value in data set [4] (5 μM, external and internal pH 7.4) was “virtually no effect”.

As to `CC[N+](CC)(CC)CC` [TEA], the hEag1 current blocked is on record as about 50% in data set [2] (80 mV, 200 μM in the internal solution (unpublished data)) and about 50% in data set [2] (80 mV, 7 mM in the external solution (unpublished data)).
